# This is one part of a sample in which hits are shown more often than they occur.
# HUVEC prolif 384: inhibitors of human endothelial cell proliferation; HUVEC proliferation, CellTiter-Glo luminescence, 72 h; hits give low values; viability, % at 10 µM (by protocol); 86,000 tested, 1.1% active; AID 648;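 active = viability at or below 30%; inactive = viability above 30%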;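 also: 100% = median luminescence of DMSO-only cell control wells on each plate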
# Fibroblast inh: blocks proliferation of human lung fibroblasts; viability, % at 10 µM; LL 47 human lung fibroblast viability, ATP luminescence; hits give low values; 85,000 tested, 1.1% active;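 active = viability at or below 50% in the single dose screen; inactive = viability above 50%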;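 also: compound exposure lasted 72 h before the ATP readout; 100% = median luminescence of untreated cell-only wells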
#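 Test system: LL 47 human lung fibroblasts / Incubation: 72 h compound exposure at 37 °C after overnight plating / Technique: luminescent ATP detection, CellTiter-Glo / Compound dosing: 0.1% DMSO in all compound wells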
# H69AR inhibit: blocks growth of human H69AR lung tumor cells | 85,000 tested, 6% active | viability, % at 10 µM | H69AR lung tumor viability, ATP luminescence, 72 h; hits give low values;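 active = viability at or below 40%; inactive = viability above 40%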;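 also: multidrug resistant small cell line overexpressing MRP-1 efflux transporter; 100% = mean luminescence of untreated control wells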
# HCT116 PTEN-null: PTEN-deleted cell growth suppression. HCT116 PTEN-null viability, CellTiter-Glo, 60 h; hits give low values. viability, % at 10 µM. 140,000 tested, 1.2% active. AID 827;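 active = viability at or below a set limit, 4 SD under the median of all tested compounds, cut at about 3.7% in these data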;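 also: PTEN knockout HCT116 line with beta catenin targeted HCT116 as companion control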
# HCT116 bCat-KO: beta-catenin-lacking colon tumor cell growth suppression. HCT116 beta-catenin knockout viability, CellTiter-Glo, 60 h; hits give low values. viability, % at 10 µM. 140,000 tested, 1.5% active;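 active = viability at or under a set limit, the compound median less 4 SD, cut at about 6% in these data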;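 also: 0% = Hyamine 1622 control at 20 µM and 100% = untreated cell control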
# Phagocytosis inh: macrophage phagocytosis inhibition; J774A.1 macrophage IgG-bead phagocytosis, imaging; inhibition, % at 5 µM; 110,000 tested, 0.07% active;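 active = inhibition above the mean of the plate negative controls plus 5 SD, cut at about 13% in these data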;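 also: phagocytic index as fraction of beads internalized from green versus red external bead signal; plate controls were DMSO negative control for no effect and cytochalasin-D positive control for full effect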
# The depositor's hits bear a star; nt = no result given.
SMILES,HUVEC prolif 384,Fibroblast inh,H69AR inhibit,HCT116 PTEN-null,HCT116 bCat-KO,Phagocytosis inh
CCOC(=O)c1c(-c2ccccc2)csc1NC(=O)/C(C#N)=C/c1ccc(O)c(OC)c1,nt,nt,nt,82.5,79.7,-18.6
O=C(c1cccc(Cl)c1)c1nn(-c2ccccc2)c(=O)cc1C(F)(F)F,nt,nt,nt,1.1*,2.5*,nt
N#CC1=C(SCC(=O)c2ccc(Cl)cc2)NC2=C(C(=O)CCC2)C1c1ccco1 (centres undefined),51.7,54.4,13.2*,16.1,18.1,-2.2
CC1=NN(C(=O)c2csc(C(C)C)c2)C(O)(C(F)(F)F)C1 (centres undefined),nt,nt,nt,89.3,91.9,-17.6
COCCn1c(=S)[nH]c2cc(C(=O)N3CCN(c4ccc(F)cc4)CC3)ccc2c1=O,90.5,92.2,35.0*,82.7,89.4,-1.4
CC(=O)c1ccccc1NC(=O)Cn1c(=O)cnc2ccccc21,nt,nt,nt,79.3,67.1,-3.1
O=C(Oc1cccc2cccnc12)c1ccc(Br)o1,92.7,97.3,83.4,69.6,83.8,0.3
O=C(Oc1ccc([N+](=O)[O-])cc1)c1cccnc1,nt,nt,nt,106.4,98.9,-1.9
O=S(=O)(NCc1ccccc1)c1ccc(S(=O)(=O)N(Cc2ccccn2)C2CCCC2)cc1,79.7,93.9,72.2,77.1,78.9,nt
Nc1ccc(C(=O)n2c3ccccc3c3ccccc32)cc1,44.7,49.9*,18.6*,15.4,12.6,nt
c1ccc(C2=Nn3c(nnc3-c3cc(-c4ccccc4)n[nH]3)SC2)cc1,89.8,63.5,39.6*,78.9,76.8,-2.1
CCN1CNC(=S)N(C(C)c2ccccc2)C1 (centres undefined),nt,nt,nt,94.9,92.3,-8.3
Cc1cc(C)c2cc(CN(CC3CCCO3)S(=O)(=O)c3ccc4c(c3)OCCO4)c(=O)[nH]c2c1 (centres undefined),74.4,101.7,62.3,99.8,88.9,-0.4
CC(OC(=O)c1ccc(NS(=O)(=O)c2cccs2)cc1)C(=O)N(C)C1CCCCC1 (centres undefined),nt,nt,nt,91.8,92.3,6.9
COC(=O)N/N=C/c1cc(Cl)cc(Cl)c1OCc1ccccc1,nt,nt,nt,79.1,85.0,-3.6
Cc1cccc(S(=O)(=O)c2c(N)n(/N=C/c3cccnc3)c3nc4ccccc4nc23)c1,75.9,63.0,33.1*,61.5,51.0,1.6
OC(CNCC1CCCO1)Cn1c2ccc(Cl)cc2c2cc(Cl)ccc21 (centres undefined),2.2*,2.4*,1.0*,2.1*,1.5*,nt
COc1cc(SC#N)ccc1N=Cc1c(C)[nH]n(-c2ccc(Cl)cc2)c1=O,nt,nt,nt,93.4,94.1,1.2
O=C(N/N=C\C=C\c1ccco1)c1cc(-c2ccc3ccccc3c2)n[nH]1,nt,nt,nt,3.6*,6.7,-1.6
COc1ccc(NC(=O)c2ccco2)cc1NC(=O)c1cccnc1,95.7,105.0,90.4,90.5,100.2,-1.8
O=C(COc1ccc2ccccc2c1)N/N=C/C1CC=CCC1 (centres undefined),nt,nt,nt,108.2,96.3,-3.3
CC(=O)Nc1ccccc1/C=C/c1ccc2c(C)ccc(O)c2n1,nt,nt,nt,17.3,17.9,-7.3
CCn1c(SCC(=O)Nc2nccs2)nnc1-c1cc2cccc(OC)c2o1,109.4,106.1,96.2,82.2,93.9,0.1
COc1cc(Nc2ccccc2Cl)c([N+](=O)[O-])nc1[N+](=O)[O-],70.8,86.0,16.6*,48.3,53.5,nt
O=C(c1ccco1)N1CCN(c2ncnc3scc(-c4ccc(F)cc4)c23)CC1,87.3,69.4,23.8*,75.5,84.3,nt
SMILES,HUVEC prolif 384,Fibroblast inh,H69AR inhibit,HCT116 PTEN-null,HCT116 bCat-KO,Phagocytosis inh
CCOc1ccc(-c2c(=O)n(OCc3ccc([N+](=O)[O-])cc3)c3ccccc3[n+]2[O-])cc1,nt,nt,nt,50.5,62.7,10.3
O=C1CCc2cc(S(=O)(=O)NCCC(=O)N3CCN(c4cccc(Cl)c4)CC3)ccc2N1,104.9,99.5,93.3,77.1,73.0,nt
CCOc1cccc(CNCCO)c1OCc1ccc(Cl)cc1Cl,nt,nt,nt,56.1,63.9,7.9
OC(CNCCc1ccc(C(F)(F)F)cc1)COc1ccc2ccccc2c1 (centres undefined),nt,nt,nt,22.6,8.9,-0.1
CCC1CCc2c(sc3nc(SCC(=O)NCc4ccco4)n(-c4ccccc4)c(=O)c23)C1 (centres undefined),37.6,64.3,3.0*,78.9,80.9,nt
O=C(CCSc1nnc(-c2ccncc2)o1)Nc1ccccc1,102.3,106.6,103.2,88.8,96.2,0.4
O=C(N/N=C/c1ccc(COc2ccc(Br)cc2)o1)c1ccco1,nt,nt,nt,95.6,93.8,-2.3
CCN(CC)P1(=O)OC(c2cc(OC)c(OC)c(OC)c2)=Nc2c1c(C)nn2-c1ccccc1 (centres undefined),89.4,83.2,28.1*,101.3,92.8,-2.5
COc1ccccc1/C=C/C=N/NC(=O)CCn1nnc2ccccc21,nt,nt,nt,89.5,93.3,-4.2
O=C(CN1CCN(S(=O)(=O)c2ccc(Cl)cc2)CC1)Nc1ccc2c(c1)OCCO2,87.7,103.9,67.2,98.4,92.9,-0.1
CCOC(=O)C1CCN(C(=O)C2CC(=O)N(c3ccc(C)cc3)C2)CC1 (centres undefined),83.5,92.2,75.7,79.3,88.9,-3.9
Cc1ccc(N=C2SC(C(=O)Nc3ccc(OC(F)(F)F)cc3)C(N)=C2C(=O)Nc2c(C)cc(C)cc2C)cc1 (centres undefined),nt,nt,nt,17.3,41.7,1.1
COc1c2ccoc2c(OC[C@@H](O)C(C)(C)OC)c2oc(=O)ccc12,nt,nt,nt,103.9,107.8,nt
O=C(COC(=O)c1cc(-c2cccs2)nn1-c1ccccc1)Nc1ccc(Cl)c([N+](=O)[O-])c1,nt,nt,nt,87.5,92.1,-5.1
Nc1[nH]n2c(=O)c3c(nc2c1N=Nc1ccc(Cl)cc1)CCCC3,nt,nt,nt,10.0,11.1,nt
CN1CCc2c(sc3c2C(=O)NC(c2ccccn2)N3)C1 (centres undefined),100.5,99.3,93.2,93.3,91.1,1.0
CCOc1ccc(Cl)cc1S(=O)(=O)N1CCCC1,102.2,99.5,95.5,92.5,86.4,nt
CCCC1=[N+](CC(=O)c2ccc(C)cc2)CCn2cccc21,nt,nt,nt,76.8,81.8,nt
O=C1NC(c2ccccn2)Nc2sc3c(c21)CCC3 (centres undefined),71.7,83.5,42.8,1.8*,3.8*,1.8
CCCCN(C)C/C(O)=C(\C#N)c1nc(-c2ccccc2)cs1,82.5,96.0,38.7*,91.9,102.0,-0.5
Cc1noc(/C=C/c2ccco2)c1S(=O)(=O)N1CCC(C(=O)NC(C)c2ccccc2)CC1 (centres undefined),85.8,95.5,12.8*,77.1,75.8,-0.6
CCc1ccc(Nc2nnc(SCc3cc(=O)n4ccsc4n3)s2)cc1,106.2,101.5,78.0,108.1,94.9,0.0
Cc1onc(-c2ccccc2Cl)c1C(=O)N1CCN(c2cccc(Cl)c2)CC1,52.0,53.9,28.3*,14.7,21.8,0.0
O=C(N/N=C/c1ccccn1)c1cc(-c2ccc(Cl)cc2)nc2ccccc12,nt,nt,nt,3.2*,3.7*,-0.1
C=CCNCCOCCOc1ccc(Cl)cc1C(C)(C)C,nt,nt,nt,82.7,78.5,2.4
COc1cc2c(cc1OC)CN(c1nc(CN3CCOCC3)nc3sc4c(c13)CCCC4)CC2,nt,nt,nt,3.1*,29.7,-7.0
CC(C)c1ccc(C(=O)NCCCN2CCN(CCCNC(=O)c3ccc(C(C)C)cc3)CC2)cc1,nt,nt,nt,2.0*,1.5*,-2.0
